Data reported in ChEMBL document CHEMBL1121810, “Antihypertensive activity of 6-arylpyrido[2,3-d]pyrimidin-7-amine derivatives” (1981).

Experiments:
Format in all cases: functional
Rattus norvegicus [1] = experiment: Effect on heart rate of spontaneously hypertensive rats, 10 hr after peroral administration at 50 mg/kg; details: route oral
Outline: (§1)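 Heart rate was derived from the pulsatile arterial pressure signal in conscious catheterized male SHR (22-24 weeks, 250-350 g), with continuous monitoring sampled 3 min per 30 min. Drug was given by gavage as a 4% gum acacia suspension at 2 mL/kg, dose as free base, to groups of 3-4 rats with mean pressure >150 mmHg. Individual 30-min means were compared with pretreatment values.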

Rattus norvegicus [2] = experiment: Effect on heart rate of spontaneously hypertensive rats, 2 hr after peroral administration at 50 mg/kg; details: route oral; outline: as §1
Rattus norvegicus [3] = experiment: Maximum percent decrease in heart rate of spontaneously hypertensive rats, 8 hr after peroral administration of 50 mg/kg of compound; details: route oral
Outline: (§2)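 Conscious male SHR (Kyoto-Wistar origin, 22-24 weeks, 250-350 g; mean BP >150 mmHg, pulse pressure >25 mmHg) with indwelling catheters, ~0.8 mL heparinized saline/day. Dosed by gavage as a 4% gum acacia suspension, 2 mL/kg, free-base doses, 3-4 rats per group. Heart rate was derived from the pulsatile pressure signal, sampled 3 min every 30 min, and 30-min means were compared with pretreatment values.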

Rattus norvegicus [4] = experiment: Effect on heart rate of spontaneously hypertensive rats, 24 hr after peroral administration at 50 mg/kg; details: route oral; outline: as §1
Rattus norvegicus [5] = experiment: Maximum percent decrease in heart rate of spontaneously hypertensive rats, 4 hours after peroral administration of 50 mg/kg of compound; details: route oral; outline: as §1
Rattus norvegicus [6] = experiment: Effect on heart rate of spontaneously hypertensive rats,24hours after peroral administration of 10 mg/kg of compound; details: route oral; outline: as §1
Rattus norvegicus [7] = experiment: Effect on heart rate of spontaneously hypertensive rats, 2 hr after peroral administration of 10 mg/kg of compound; details: route oral; outline: as §1
Rattus norvegicus [8] = experiment: Maximum percent decrease in heart rate of spontaneously hypertensive rats, 24 hours after peroral administration of 50 mg/kg of compound; details: route oral; outline: as §1
Rattus norvegicus [9] = experiment: Effect on heart rate of spontaneously hypertensive rats, 10 hr after peroral administration of 10 mg/kg of compound; details: route oral; outline: as §1
Rattus norvegicus [10] = experiment: Effect on heart rate of spontaneously hypertensive rats, 18 hr after peroral administration of 10 mg/kg of compound; details: route oral; outline: as §1
Rattus norvegicus [11] = experiment: Maximum percent decrease in heart rate of spontaneously hypertensive rats, 6 hours after peroral administration of 50 mg/kg of compound; details: route oral; outline: as §2
Rattus norvegicus [12] = organism: Rattus norvegicus; experiment: Dose required to lower blood pressure by 30mmHg, 5-h post treatment
Outline: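 Conscious male SHR (22-24 weeks, 250-350 g) with indwelling catheters for continuous blood pressure and heart rate monitoring; only rats with mean pressure >150 mmHg and pulse pressure >25 mmHg were used. Oral gavage of a suspension in 4% gum acacia (2 mL/kg), doses as free base, groups of 3-4. Mean pressure was sampled 3 min per 30 min and compared with pretreatment; the value is the dose lowering pressure by 30 mmHg at 5 h.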

Rattus norvegicus [13] = experiment: Effect on heart rate of spontaneously hypertensive rats, 10 hr after peroral administration of 3 mg/kg of compound; details: route oral; outline: as §1
Rattus norvegicus [14] = experiment: Maximum percent decrease in heart rate of spontaneously hypertensive rats, 10 hours after peroral administration of 50 mg/kg of compound; details: route oral; outline: as §1
Rattus norvegicus [15] = experiment: Effect on heart rate of spontaneously hypertensive rats, 2 hr after peroral administration of 3 mg/kg of compound; details: route oral; outline: as §1
Rattus norvegicus [16] = experiment: Effect on heart rate of spontaneously hypertensive rats, 24 hr after peroral administration of 3 mg/kg of compound; details: route oral; outline: as §1
Rattus norvegicus [17] = experiment: Effect on heart rate of spontaneously hypertensive rats, 24 hr after peroral administration of 10 mg/kg of compound; details: route oral; outline: as §1
Rattus norvegicus [18] = experiment: Effect on heart rate of spontaneously hypertensive rats, 24 hours after peroral administration of 50 mg/kg of compound; details: route oral; outline: as §1
Rattus norvegicus [19] = experiment: Max effect on heart rate of spontaneously hypertensive rats, 3-5 hr after peroral administration of 10 mg/kg of compound; significant decrease observed on 2nd and 3rd days; details: route oral; outline: as §1
Rattus norvegicus [20] = experiment: (§3) Max effect on heart rate of spontaneously hypertensive rats, 3-5 hr after peroral administration of 3 mg/kg of compound; details: route oral; outline: as §1
Rattus norvegicus [21] = experiment: Max effect on heart rate of spontaneously hypertensive rats, 3-5 hr after peroral administration of 3 mg/kg of compound; significant decrease observed on 2nd and 3rd days; details: route oral; outline: as §1
Rattus norvegicus [22] = experiment: as §3; details: route oral; outline: as §1; remark: listed apart in the source
Rattus norvegicus [23] = experiment: Max effect on heart rate of spontaneously hypertensive rats, 3-5 hr after peroral administration of 10 mg/kg of compound; details: route oral; outline: as §1

SMILES	Activity rating (Rattus norvegicus [1])	Activity rating (Rattus norvegicus [2])	Activity rating (Rattus norvegicus [4])	Activity rating (Rattus norvegicus [7])	Activity rating (Rattus norvegicus [9])	other results
Cc1ncc2cc(-c3ccccc3Cl)c(N)nc2n1	1	0	1	–	–	Decrease (Rattus norvegicus [3]): 16%
Cc1ncc2cc(-c3ccccc3C)c(N)nc2n1	1	1	1	–	–	Decrease (Rattus norvegicus [5]): 22%
Nc1ncc2cc(-c3c(Cl)cccc3Cl)c(N)nc2n1	1	0	2	0	0	Activity rating (Rattus norvegicus [6]): 1; Decrease (Rattus norvegicus [8]): 18%
Cc1ncc2cc(-c3c(Br)cccc3Br)c(N)nc2n1	2	2	2	1	2	Activity rating (Rattus norvegicus [10]): 1; Decrease (Rattus norvegicus [11]): 28%
Cc1ncc2cc(-c3c(Cl)cccc3Cl)c(N)nc2n1	3	1	3	1	1	ED30 (Rattus norvegicus [12]): 17 mg/kg; LD50 (Rattus norvegicus [12]): > 7000 mg/kg; Activity rating (Rattus norvegicus [13]): 1; Decrease (Rattus norvegicus [14]): 32%; Activity rating (Rattus norvegicus [15]): 1; Activity rating (Rattus norvegicus [16]): 1; Activity rating (Rattus norvegicus [17]): 1
Nc1nc2ncncc2cc1-c1ccccc1Cl	0	0	–	–	–	Activity rating (Rattus norvegicus [18]): 0
Nc1nc2ncncc2cc1-c1c(Cl)cccc1Cl	0	0	2	–	–	Activity rating (Rattus norvegicus [19]): 0; Activity rating (Rattus norvegicus [20]): 0; Activity rating (Rattus norvegicus [21]): 0; Decrease (Rattus norvegicus [8]): 22%; Activity rating (Rattus norvegicus [22]): 0; Activity rating (Rattus norvegicus [23]): 0
